Converted amounts (≈) assume the structure as drawn.
Legend:
Streptococcus pneumoniae [1] = experiment: Antimicrobial activity against atypical Streptococcus pneumoniae L11 with parC Ser52Gly, Asn91Asp, Glu135Asp mutation by broth dilution method
Streptococcus pneumoniae [2] = experiment: Antimicrobial activity against atypical Streptococcus pneumoniae L9 with gyrA Ser114Gly, gyrB Ser494Thr and parC Lys137Asn mutation by broth dilution method
Streptococcus oralis [3] = experiment: Antimicrobial activity against Streptococcus oralis HK51with gyrA Ser114Gly, and parC Ser52Gly, Asn91Asp mutation by broth dilution method; assay type: functional
Outline: (§1)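 Ciprofloxacin and levofloxacin MICs were determined by broth dilution following CLSI (formerly NCCLS) guidance. S. pneumoniae ATCC 6303 and ATCC 49619 served as control strains. Reference strains were S. mitis ATCC 49456 and S. oralis ATCC 10557. The clinical isolates came from patients at a Hong Kong teaching hospital.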

Streptococcus mitis [4] = experiment: Antimicrobial activity against Streptococcus mitis HK260 with gyrA Ser114Gly, and parC Ser52Gly, Asn91Asp mutation by broth dilution method; assay type: functional; outline: as §1
Streptococcus pneumoniae [5] = experiment: Antimicrobial activity against Streptococcus pneumoniae L14 with parC Lys137Asn and parE Ile460Val mutation by broth dilution method
Streptococcus oralis [6] = experiment: Antimicrobial activity against Streptococcus oralis HK619 with gyrA Ser114Gly, and parC Ser52Gly, Asn91Asp mutation by broth dilution method; assay type: functional; outline: as §1
Streptococcus viridans [7] = experiment: Antimicrobial activity against Viridans streptococcus L21 with gyrB Ser494Thr and parC Lys137Asn mutation by broth dilution method; assay type: functional; outline: as §1
Streptococcus mitis [8] = experiment: Antimicrobial activity against Streptococcus mitis HK666 with gyrA Ser114Gly, and parC Ser52Gly, Asn91Asp, Glu135Asp mutation by broth dilution method; assay type: functional; outline: as §1
Streptococcus mitis [9] = experiment: Antimicrobial activity against Streptococcus mitis HK467 with gyrA Ser114Gly, Leu155Val and parC Ser52Gly, Asn91Asp, mutation by broth dilution method; assay type: functional; outline: as §1
Streptococcus oralis [10] = experiment: Antimicrobial activity against Streptococcus oralis HK587 with gyrA Ser114Gly, and parC Ser52Gly, Asn91Asp mutation by broth dilution method; assay type: functional; outline: as §1
Streptococcus pneumoniae [11] = experiment: Antimicrobial activity against atypical Streptococcus pneumoniae L3 with parC Lys137Asn mutation by broth dilution method
Streptococcus mitis [12] = experiment: Antimicrobial activity against Streptococcus mitis HK188 with gyrA Ser114Gly, and parC Ser52Gly, Asn91Asp, Glu135Asp mutation by broth dilution method; assay type: functional; outline: as §1
Streptococcus pneumoniae [13] = experiment: Antimicrobial activity against Streptococcus pneumoniae L22 with parC Lys137Asn and parE Ile460Val mutation by broth dilution method
Streptococcus oralis [14] = experiment: Antimicrobial activity against Streptococcus oralis HK122 with gyrA Ser114Gly, and parC Ser52Gly, Asn91Asp mutation by broth dilution method; assay type: functional; outline: as §1
Streptococcus viridans [15] = experiment: Antimicrobial activity against Viridans streptococcus L19 with gyrA Ser114Gly, gyrB Ser494Thr, parC Ser52Gly, Asn91Asp and parE Ile460Val mutation by broth dilution method; assay type: functional; outline: as §1
Streptococcus mitis [16] = experiment: Antimicrobial activity against Streptococcus mitis HK677 with gyrA Ser81Leu, Ser114Gly, gyrB Ser494Thr, parC Ser52Gly, Asp83Tyr, Asn91Asp and parE Arg447Ser mutation by broth dilution method; assay type: functional; outline: as §1
Streptococcus pneumoniae [17] = experiment: Antimicrobial activity against atypical Streptococcus pneumoniae L1 with gyrA Ser81Phe and parC Ser79Phe, Glu96Asp, Lys197Asn mutation by broth dilution method
Streptococcus oralis [18] = experiment: Antimicrobial activity against Streptococcus oralis HK123 with gyrA Ser114Gly, and parC Ser52Gly, Asn91Asp mutation by broth dilution method; assay type: functional; outline: as §1
Streptococcus viridans [19] = experiment: Antimicrobial activity against Viridans streptococcus L18 with gyrA Ser114Gly, Asp142Asn, gyrB Ser494Thr and parE Ile460Val mutation by broth dilution method; assay type: functional; outline: as §1
Streptococcus viridans [20] = experiment: Antimicrobial activity against Viridans streptococcus L2 with gyrA Ser114Gly, gyrB Ser494Thr and parC Ser52Gly, Asn91Asp mutation by broth dilution method; assay type: functional; outline: as §1
Streptococcus mitis [21] = experiment: Antimicrobial activity against Streptococcus mitis HK29 with gyrA Ser114Gly, and parC Ser52Gly, Asn91Asp mutation by broth dilution method; assay type: functional; outline: as §1
Streptococcus mitis [22] = experiment: Antimicrobial activity against Streptococcus mitis HK125807 with gyrA Ser114Gly, and parC Ser52Gly, Asn91Asp mutation by broth dilution method; assay type: functional; outline: as §1
Streptococcus mitis [23] = experiment: Antimicrobial activity against Streptococcus mitis HK137453 with gyrA Ser114Gly, and parC Ser52Gly, Asn91Asp mutation by broth dilution method; assay type: functional; outline: as §1
Streptococcus pneumoniae [24] = experiment: Antimicrobial activity against Streptococcus pneumoniae L13 with parC Asp83Tyr and parE Ile460Val mutation by broth dilution method
Streptococcus viridans [25] = experiment: Antimicrobial activity against Viridans streptococcus L7 with gyrA Ser114Gly, gyrB Ser494Thr and parC Ser52Gly, Asn91Asp mutation by broth dilution method; assay type: functional; outline: as §1
Streptococcus pneumoniae [26] = experiment: Antimicrobial activity against Streptococcus pneumoniae L12 with gyrA Ser81Phe, parC Ser79 Phe and parE Ile460Val mutation by broth dilution method
Streptococcus mitis [27] = experiment: Antimicrobial activity against Streptococcus mitis HK135786 with gyrA Ser114Gly, and parC Ser52Gly, Asn91Asp mutation by broth dilution method; assay type: functional; outline: as §1
Streptococcus oralis [28] = experiment: Antimicrobial activity against Streptococcus oralis HK496 with gyrA Ser114Gly, and parC Ser52Gly, Asn91Asp mutation by broth dilution method; assay type: functional; outline: as §1
Streptococcus pneumoniae [29] = experiment: Antimicrobial activity against atypical Streptococcus pneumoniae L10 with gyrA Ser81Phe and parC Lys197Asn mutation by broth dilution method

Compound: O=C(O)c1cn(C2CC2)c2cc(N3CCNCC3)c(F)cc2c1=O [CIPROFLOXACIN]
- MIC (Streptococcus pneumoniae [1]): 8 µg/mL (≈ 24.1 µM)
- MIC (Streptococcus pneumoniae [2]): 4 µg/mL (≈ 12.1 µM)
- MIC (Streptococcus oralis [3]): 4 µg/mL (≈ 12.1 µM)
- MIC (Streptococcus mitis [4]): < 0.5 µg/mL
- MIC (Streptococcus pneumoniae [5]): 4 µg/mL (≈ 12.1 µM)
- MIC (Streptococcus oralis [6]): 4 µg/mL (≈ 12.1 µM)
- MIC (Streptococcus viridans [7]): 16 µg/mL (≈ 48.3 µM)
- MIC (Streptococcus mitis [8]): 2 µg/mL (≈ 6.04 µM)
- MIC (Streptococcus mitis [9]): 2 µg/mL (≈ 6.04 µM)
- MIC (Streptococcus oralis [10]): 4 µg/mL (≈ 12.1 µM)
- MIC (Streptococcus pneumoniae [11]): 4 µg/mL (≈ 12.1 µM)
- MIC (Streptococcus mitis [12]): 1 µg/mL (≈ 3.02 µM)
- MIC (Streptococcus pneumoniae [13]): 4 µg/mL (≈ 12.1 µM)
- MIC (Streptococcus oralis [14]): 4 µg/mL (≈ 12.1 µM)
- MIC (Streptococcus viridans [15]): 4 µg/mL (≈ 12.1 µM)
- MIC (Streptococcus mitis [16]): 128 µg/mL (≈ 386 µM)
- MIC (Streptococcus pneumoniae [17]): > 32 µg/mL
- MIC (Streptococcus oralis [18]): 4 µg/mL (≈ 12.1 µM)
- MIC (Streptococcus viridans [19]): 4 µg/mL (≈ 12.1 µM)
- MIC (Streptococcus viridans [20]): 4 µg/mL (≈ 12.1 µM)
- MIC (Streptococcus mitis [21]): 4 µg/mL (≈ 12.1 µM)
- MIC (Streptococcus mitis [22]): 2 µg/mL (≈ 6.04 µM)
- MIC (Streptococcus mitis [23]): 2 µg/mL (≈ 6.04 µM)
- MIC (Streptococcus pneumoniae [24]): 4 µg/mL (≈ 12.1 µM)
- MIC (Streptococcus viridans [25]): 4 µg/mL (≈ 12.1 µM)
- MIC (Streptococcus pneumoniae [26]): 64 µg/mL (≈ 193 µM)
- MIC (Streptococcus mitis [27]): 4 µg/mL (≈ 12.1 µM)
- MIC (Streptococcus oralis [28]): 2 µg/mL (≈ 6.04 µM)
- MIC (Streptococcus pneumoniae [29]): 4 µg/mL (≈ 12.1 µM)

Source: ChEMBL document CHEMBL1155167, “Fluoroquinolone resistance in atypical pneumococci and oral streptococci: evidence of horizontal gene transfer of fluoroquinolone resistance determinants from Streptococcus pneumoniae” (2007)
